What was measured:
[1] = tested on: Meriones unguiculatus; test: Inhibition of GR-73632-induced foot tapping in po dosed Mongolian gerbil assessed as duration of repetitive hind foot tapping administered 1 hr before GR-73632 challenge measured after 8 hrs; format: functional; conditions: read-out: ID50 (the source's name)
Outline: (§1)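 Male Mongolian gerbils (45-70 g), at least seven per group, received vehicle or compound orally (10 mL/kg) at 1, 2, 4 or 8 h before icv GR73632 (3 pmol/5 µL). Foot tapping was then scored. Doses were compared by ANOVA with Dunnett's test.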

[2] = tested on: Meriones unguiculatus; test: Inhibition of GR-73632-induced foot tapping in po dosed Mongolian gerbil assessed as duration of repetitive hind foot tapping administered 1 hr before GR-73632 challenge; format: functional; conditions: read-out: ID50 (the source's name); outline: as §1
[3] = molecular target: T1, Substance-P receptor (Homo sapiens, UniProt P25103); conditions: CHO
[4] = molecular target: T1, Substance-P receptor; test: Displacement of [3H]substance P from human recombinant NK1 receptor expressed in CHO cells; format: cell-based
[5] = Ratio of drug level in brain to plasma in rat at 1 mg/kg, iv after 5 mins
[6] = Half life in rat; format: ADME, organism-based; conditions: in vivo
[7] = tested on: Meriones unguiculatus; test: Inhibition of GR-73632-induced foot tapping in po dosed Mongolian gerbil assessed as duration of repetitive hind foot tapping administered 1 hr before GR-73632 challenge measured after 4 hrs; format: functional; conditions: read-out: ID50 (the source's name); outline: as §1
[8] = Plasma clearance in dog; format: ADME, organism-based, Canis lupus familiaris
[9] = tested on: Meriones unguiculatus; test: Inhibition of GR-73632-induced foot tapping in po dosed Mongolian gerbil assessed as duration of repetitive hind foot tapping administered 1 hr before GR-73632 challenge measured after 1 hr; format: functional; conditions: read-out: ID50 (the source's name); outline: as §1
[10] = Bioavailability in rat; format: ADME, organism-based; conditions: in vivo
[11] = Half life in dog; format: ADME, organism-based, Canis lupus familiaris; conditions: in vivo
[12] = tested on: Meriones unguiculatus; test: Inhibition of GR-73632-induced foot tapping in po dosed Mongolian gerbil assessed as duration of repetitive hind foot tapping administered 1 hr before GR-73632 challenge measured after 2 hrs; format: functional; conditions: read-out: ID50 (the source's name); outline: as §1
[13] = Bioavailability in dog; format: ADME, organism-based, Canis lupus familiaris; conditions: in vivo
[14] = molecular target: T1, Substance-P receptor; conditions: CHO; remark: listed apart in the source
[15] = Plasma clearance in rat; format: ADME, organism-based

T1 sequence (P25103 whole entry): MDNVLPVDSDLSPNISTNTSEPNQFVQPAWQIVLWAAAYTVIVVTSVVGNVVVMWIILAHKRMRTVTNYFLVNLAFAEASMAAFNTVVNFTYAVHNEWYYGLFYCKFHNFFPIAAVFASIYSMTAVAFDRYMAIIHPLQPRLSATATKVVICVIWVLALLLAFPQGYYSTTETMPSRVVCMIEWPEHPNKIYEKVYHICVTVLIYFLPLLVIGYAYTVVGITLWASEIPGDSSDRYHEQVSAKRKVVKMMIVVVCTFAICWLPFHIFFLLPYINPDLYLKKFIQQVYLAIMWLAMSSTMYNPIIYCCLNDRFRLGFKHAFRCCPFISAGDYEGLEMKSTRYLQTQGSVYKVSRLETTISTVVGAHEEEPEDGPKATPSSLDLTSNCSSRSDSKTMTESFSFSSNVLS

Compound `Cc1cc(F)ccc1[C@H]1CNCCN1C(=O)N(C)Cc1cc(C(F)(F)F)cc(C(F)(F)F)c1` has an ED50 [1] of 0.3 mg/kg and an ED50 [2] of 0.2 mg/kg.
`CC(=O)O.Cc1cc(F)ccc1[C@H]1CNCCN1C(=O)N(C)[C@@H](C)c1cc(C(F)(F)F)cc(C(F)(F)F)c1` gave an ED50 [2] of 0.036 mg/kg.
For `Cc1cc(F)ccc1N1CCNCC1C(=O)N(C)Cc1cc(C(F)(F)F)cc(C(F)(F)F)c1` (centres undefined), the pKb [3] was 8.56 and the Ki [4] was 8.71 nM.
Work on `Cc1cc(F)ccc1[C@@H]1CNCCN1C(=O)N(C)Cc1cc(C(F)(F)F)cc(C(F)(F)F)c1` yielded an ED50 [2] of 5.6 mg/kg and a Ki [4] of 18.2 nM.
`Cc1cc(F)ccc1C1CNCCN1C(=O)N(C)Cc1cc(C(F)(F)F)cc(C(F)(F)F)c1` (racemic) showed a Ki [4] of 1.29 nM.
Compound `Cc1cc(F)ccc1[C@H]1CNCCN1C(=O)N(C)[C@H](C)c1cc(C(F)(F)F)cc(C(F)(F)F)c1` [VESTIPITANT] has a Kp at 5 min [5] of 1.3, a half-life [6] of 5 h and an ED50 [1] of 0.027 mg/kg. The ED50 [7] was 0.002 mg/kg, the ED50 [2] was 0.014 mg/kg and the clearance [8] was 15 mL/min/kg. The ED50 [9] was 0.014 mg/kg, the pKb [3] was 9.87 and the bioavailability [10] was 44%. The half-life [11] was 11 h, the ED50 [12] was 0.007 mg/kg and the bioavailability [13] was 71%. The T1/2 [14] was 0.995 h and the clearance [15] was 19 mL/min/kg.
Compound `COc1ccc(-n2nnnc2C(F)(F)F)cc1CN[C@H]1CCCN[C@H]1c1ccccc1` [VOFOPITANT] has an ED50 [2] of 0.6 mg/kg and a Ki [4] of 0.0501 nM.
